Experimental data: ChEMBL document CHEMBL4342434, “Identification of HUHS190, a human naftopidil metabolite, as a novel anti-bladder cancer drug” (Bioorg Med Chem Lett, 2020)

Tests used:
[1] = test system: T-24; assay: Antiproliferative activity against human T24 cells assessed as reduction in cell viability incubated for 48 hrs by MTT assay; type: functional, cell-based; details: T-24, 48 h
Outline: (§1)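 Growth inhibition was measured in vitro on human lines: HEK293 (embryonic kidney), PNT1A (normal prostate epithelium immortalized with SV40), PC3 and DU145 (prostate cancer), KK47 and T24 (bladder carcinoma) and 786-O (kidney carcinoma). IC50 in µM was taken from dose–response curves for each cell line.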

[2] = test system: KK-47 cell line; assay: Antiproliferative activity against human KK47 cells assessed as reduction in cell viability incubated for 48 hrs by MTT assay; type: functional, cell-based; details: KK-47, 48 h; outline: as §1
[3] = test system: 786-0; assay: Antiproliferative activity against human 786-O cells assessed as reduction in cell viability incubated for 48 hrs by MTT assay; type: functional, cell-based; details: 786-0, 48 h; outline: as §1
[4] = test system: PNT1A; assay: Cytotoxicity against human PNT1A cells assessed as reduction in cell viability incubated for 48 hrs by MTT assay; type: cell-based; outline: as §1
[5] = test system: DU-145; assay: Antiproliferative activity against human DU145 cells assessed as reduction in cell viability incubated for 48 hrs by MTT assay; type: functional, cell-based; details: DU-145, 48 h; outline: as §1
[6] = test system: PC-3; assay: Antiproliferative activity against human PC3 cells assessed as reduction in cell viability incubated for 48 hrs by MTT assay; type: functional, cell-based; details: PC-3, 48 h; outline: as §1
[7] = test system: HEK293; assay: Cytotoxicity against human HEK293 cells assessed as reduction in cell viability incubated for 48 hrs by MTT assay; type: cell-based; details: HEK293, 48 h; outline: as §1
[8] = Cmax in Sprague-Dawley rat at 32 mg/kg, po measured after 15 mins by HPLC analysis; type: ADME, organism-based; design: dose 32 mg/kg, route oral; details: in vivo
[9] = Toxicity in C57BL/6 mouse bladder cancer model xenografted with mouse MB49 cells at 50 mg/ml dosed via intravesical instillation through catheter for 2 hrs and measured for 28 days; type: organism-based; details: in vivo, other
Outline: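 […] model: a small number of MB49 cells (C57BL/6-derived) were injected by needle into the bladder smooth muscle of C57BL/6 mice after laparotomy under anaesthesia. Compound at 50 mg/mL was then given once by intravesical instillation and kept for 2 h. Day 0 was implantation/dosing, and survival was followed for 4 weeks. Saline, BCG (2 mg/mL) and pirarubicin (1 mg/mL) served as comparators.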

[10] = AUC (0 to 6 hrs) in Sprague-Dawley rat at 32 mg/kg, po measured upto 6 hrs by HPLC analysis; type: ADME, organism-based; design: dose 32 mg/kg, time < 6 hr, route oral; details: in vivo
[11] = Antiproliferative activity against mouse MB49 cells assessed as reduction in cell viability after 72 hrs by WST-8 assay; type: functional, cell-based; details: MB49, 72 h
[12] = Antitumor activity against mouse MB49 cells xenografted in C57BL/6 mouse bladder cancer model assessed as death rate at 50 mg/ml dosed via intravesical instillation through catheter for 2 hrs and measured after 28 days relative to control; type: functional
Outline: (§2)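 MB49 cells (C57BL/6-derived) were injected by needle into the bladder smooth-muscle layer of anaesthetised C57BL/6 mice after laparotomy. The same day (day 0), a single intravesical instillation was given and held in the bladder for 2 h, with saline as the control. Deaths were recorded over 4 weeks, to day 28.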

[13] = Antiproliferative activity against C3H mouse MBT2 cells assessed as reduction in cell viability; type: functional, cell-based
[14] = Antitumor activity against mouse MB49 cells xenografted in C57BL/6 mouse bladder cancer model assessed as death rate at 1 mg/ml dosed via intravesical instillation through catheter for 2 hrs and measured after 28 days relative to control; type: functional; outline: as §2
[15] = test system: L5178Y; assay: Antiproliferative activity against mouse L5178Y cells assessed as reduction in cell viability; type: functional, cell-based

| SMILES | IC50 [1] [µM] | IC50 [2] [µM] | IC50 [3] [µM] | IC50 [4] [µM] | IC50 [5] [µM] | IC50 [6] [µM] | IC50 [7] [µM] | Cmax [8] [ng/mL] | Activity [9] | AUC(0-t) at 6 h [10] [ng·h/mL] | IC50 [11] [µM] | mortality [12] [%] | IC50 [13] [µM] | mortality [14] | IC50 [15] [µM] |
| --- | --- | --- | --- | --- | --- | --- | --- | --- | --- | --- | --- | --- | --- | --- | --- |
| COc1cc(O)ccc1N1CCN(CC(O)COc2ccc(O)c3ccccc23)CC1 (stereo not drawn) | 37.4 | > 50 | 38.7 | 37.2 | > 50 | 45.7 | > 50 |  |  |  |  |  |  |  |  |
| COc1cc(O)ccc1N1CCN(CC(O)COc2cccc3ccccc23)CC1 (stereo not drawn) | 10.5 | 11.8 | 11.4 | > 50 | 17.2 | 24.4 | > 50 | 397 | Non-Toxic | 204 | 12 | 30 |  |  |  |
| Oc1ccc(N2CCN(CC(O)COc3ccc(O)c4ccccc34)CC2)c(O)c1 (stereo not drawn) | 15.6 | 17.9 | 18.5 | 17.1 | 20.3 | 17.7 | 40.4 |  |  |  |  |  |  |  |  |
| Oc1ccccc1N1CCN(CC(O)COc2ccc(O)c3ccccc23)CC1 (stereo not drawn) | 14.8 | 33 | 9.7 | 37.4 | > 50 | 26.1 | > 50 |  |  |  |  |  |  |  |  |
| Oc1ccc(N2CCN(CC(O)COc3cccc4ccccc34)CC2)c(O)c1 (stereo not drawn) | 13.4 | 9.6 | 17.5 | 29.9 | 11.6 | 30.3 | > 50 |  |  |  |  |  |  |  |  |
| Oc1ccccc1N1CCN(CC(O)COc2cccc3ccccc23)CC1 (stereo not drawn) | 18 | 18.9 | 18.7 | 22.2 | 18 | 21.7 | > 50 |  |  |  |  |  |  |  |  |
| COc1ccccc1N1CCN(CC(O)COc2ccc(O)c3ccccc23)CC1 (stereo not drawn) | 16.1 | 17.6 | 46.9 | 34.9 | 35.1 | 28 | > 50 |  |  |  |  |  |  |  |  |
| COc1ccccc1N1CCN(CC(O)COc2cccc3ccccc23)CC1 (stereo not drawn) [NAFTOPIDIL] | 18.5 | 19 | 13.3 | 27 | 21.1 | 31.2 | 47.3 | 110 |  | 202 | 23 |  |  |  |  |
| COc1cccc2c1C(=O)c1c(O)c3c(c(O)c1C2=O)C[C@@](O)(C(=O)CO)C[C@@H]3O[C@H]1C[C@H](N)[C@H](O[C@@H]2CCCCO2)[C@H](C)O1 [PIRARUBICIN] |  |  |  |  |  |  |  |  |  |  | 0.022 |  | 0.022 | 70 - 80% | 0.023 |
